Laboratory results taken from ChEMBL document CHEMBL1124076, “125I-labeled 8-phenylxanthine derivatives: antagonist radioligands for adenosine A1 receptors” (J Med Chem, 1988).

Tests used:
Adenosine A2 receptor = Adenosine A2 receptor (Homo sapiens, UniProt P29275+P29274); test: Inhibition of NECA binding to adenosine A2 receptor mediates reduced adenylate cyclase activity in human platelets
Adenosine receptor A1 [1] = molecular target: T1, Adenosine receptor A1 (Bos taurus, UniProt P28190); test: Displacement of [125-I]-labeled aminobenzyl adenosine binding to adenosine A1 receptor of bovine brain membranes; assay type: cell membranes
T1 sequence (P28190 whole entry): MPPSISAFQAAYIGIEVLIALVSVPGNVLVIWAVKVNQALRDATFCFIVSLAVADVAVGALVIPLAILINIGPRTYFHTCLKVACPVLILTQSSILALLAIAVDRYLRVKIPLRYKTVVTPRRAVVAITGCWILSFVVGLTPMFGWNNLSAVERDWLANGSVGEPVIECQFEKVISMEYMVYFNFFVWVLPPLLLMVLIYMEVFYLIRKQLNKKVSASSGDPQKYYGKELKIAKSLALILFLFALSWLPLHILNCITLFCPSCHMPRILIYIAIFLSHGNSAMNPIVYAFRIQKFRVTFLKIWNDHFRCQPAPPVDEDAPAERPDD
Outline: (§1)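 Bovine cerebral cortex membranes, pretreated with EDTA, at 0.5 mg protein/mL in 10 mM HEPES, 1 mM EDTA, 0.1 mM benzamidine, pH 7.4. Incubated 2-3 h at 21 °C, then filtered and washed with ice-cold 10 mM Tris-HCl pH 7.4. Nonspecific binding by 100 μM PIA, 1 mM theophylline or 1 μM IIIa.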

Adenosine receptor A1 [2] = molecular target: T1, Adenosine receptor A1; test: Binding affinity for adenosine A1 receptor as inhibition of [125-I]-labeled aminobenzyl adenosine binding to bovine brain membranes; assay type: cell membranes; outline: as §1
Adenosine receptor A1 [3] = molecular target: T1, Adenosine receptor A1; test: Binding affinity for adenosine A1 receptor using [125-I]-labeled aminobenzyl adenosine in bovine brain membranes; assay type: cell membranes; outline: as §1
Adenosine receptor A1 [4] = molecular target: T2, Adenosine receptor A1 (Rattus norvegicus, UniProt P25099); test: Binding affinity to adenosine A1 receptor of rat brain membranes with 1 M NaCl by inhibition of [125-I]-IIIa binding
T2 sequence (P25099 whole entry): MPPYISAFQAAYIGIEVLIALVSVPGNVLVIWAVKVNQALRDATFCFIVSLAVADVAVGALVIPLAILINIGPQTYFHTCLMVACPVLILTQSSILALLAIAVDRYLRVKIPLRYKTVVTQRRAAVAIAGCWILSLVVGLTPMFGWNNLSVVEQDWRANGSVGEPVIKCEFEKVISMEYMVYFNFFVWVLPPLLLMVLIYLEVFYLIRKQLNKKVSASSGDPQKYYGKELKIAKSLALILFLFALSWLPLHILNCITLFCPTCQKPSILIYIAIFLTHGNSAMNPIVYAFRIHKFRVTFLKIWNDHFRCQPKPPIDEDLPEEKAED

Adenosine receptor A1 [5] = molecular target: T2, Adenosine receptor A1

SMILES	Ki (Adenosine A2 receptor)	Kd (Adenosine receptor A1 [1])	Kd (Adenosine receptor A1 [2])	Kd (Adenosine receptor A1 [3])	IC50 (Adenosine receptor A1 [4])	IC50 (Adenosine receptor A1 [5])
Nc1ccc(CCn2c(=O)c3nc(-c4ccc(OCC(=O)O)cc4)[nH]c3n(CCc3ccc(N)cc3)c2=O)cc1	> 100000 nM	3590 nM	–	–	–	–
CCCn1c(=O)n(Cc2ccc(N=[N+]=[N-])c(I)c2)c(=O)c2[nH]c(-c3ccc(OCC(=O)O)cc3)nc21	5300 nM	–	960 nM	–	–	–
CCCn1c(=O)c2nc(-c3ccc(OCC(=O)O)cc3)[nH]c2n(Cc2ccc(N=[N+]=[N-])c(I)c2)c1=O	2100 nM	–	–	55 nM	–	–
CCCn1c(=O)n(CCc2ccc(N)c(I)c2)c(=O)c2[nH]c(-c3ccc(OCC(=O)O)cc3)nc21	20000 nM	3100 nM	–	–	–	–
CCCn1c(=O)c2[nH]c(-c3ccc(OCC(=O)O)cc3)nc2n(CCC)c1=O	–	–	17 nM	–	–	–
CCCn1c(=O)n(CCc2ccc(N=[N+]=[N-])c(I)c2)c(=O)c2[nH]c(-c3ccc(OCC(=O)O)cc3)nc21	12300 nM	–	2860 nM	–	–	–

The next lines start with the values.

Ki (Adenosine A2 receptor)	Kd (Adenosine receptor A1 [1])	Kd (Adenosine receptor A1 [2])	Kd (Adenosine receptor A1 [3])	IC50 (Adenosine receptor A1 [4])	IC50 (Adenosine receptor A1 [5])	SMILES
5300 nM	29 nM	–	–	–	–	CCCn1c(=O)c2nc(-c3ccc(OCC(=O)O)cc3)[nH]c2n(CCc2ccc(N)c(I)c2)c1=O
1800 nM	160 nM	–	–	–	–	CCCn1c(=O)n(Cc2ccc(N)c(I)c2)c(=O)c2[nH]c(-c3ccc(OCC(=O)O)cc3)nc21
11500 nM	2300 nM	–	–	–	–	CCCn1c(=O)n(CCc2ccc(N)cc2)c(=O)c2[nH]c(-c3ccc(OCC(=O)O)cc3)nc21
23000 nM	44 nM	–	–	5.2 nM	44 nM	CCCn1c(=O)n(Cc2ccc(N)cc2)c(=O)c2[nH]c(-c3ccc(OCC(=O)O)cc3)nc21
5400 nM	24 nM	–	–	–	–	CCCn1c(=O)c2nc(-c3ccc(OCC(=O)O)cc3)[nH]c2n(CCc2ccc(N=[N+]=[N-])c(I)c2)c1=O
1000 nM	32 nM	–	–	3.4 nM	64 nM	CCCn1c(=O)c2nc(-c3ccc(OCC(=O)O)cc3)[nH]c2n(Cc2ccc(N)cc2)c1=O
11500 nM	60 nM	–	–	3.4 nM	37 nM	CCCn1c(=O)c2nc(-c3ccc(OCC(=O)O)cc3)[nH]c2n(CCc2ccc(N)cc2)c1=O
700 nM	37 nM	–	–	3 nM	37 nM	CCCn1c(=O)c2nc(-c3ccc(OCC(=O)O)cc3)[nH]c2n(Cc2ccc(N)c(I)c2)c1=O
